Shown are actives, neighbours in structure and some others; about 2.1% of the full set was active somewhere.
UCH37 DUB inh – inhibitors of human UCH37 deubiquitinase, primary screen, biochemical, Ub-AMC cleavage, fluorescence; Ubiquitin carboxyl-terminal hydrolase isozyme L5 (Homo sapiens), Q9Y5K5; purified proteasome/UCH37; inhibition, % (no concentration beside the values); 0.33% of 330,000 active; AID 588478, 2011;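 active = mean inhibition over replicate wells above about 20%, limit read from the data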;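 also: 0% = compound-free wells with enzyme and 100% = wells lacking proteasome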
Target sequence (Q9Y5K5 whole entry, looked up): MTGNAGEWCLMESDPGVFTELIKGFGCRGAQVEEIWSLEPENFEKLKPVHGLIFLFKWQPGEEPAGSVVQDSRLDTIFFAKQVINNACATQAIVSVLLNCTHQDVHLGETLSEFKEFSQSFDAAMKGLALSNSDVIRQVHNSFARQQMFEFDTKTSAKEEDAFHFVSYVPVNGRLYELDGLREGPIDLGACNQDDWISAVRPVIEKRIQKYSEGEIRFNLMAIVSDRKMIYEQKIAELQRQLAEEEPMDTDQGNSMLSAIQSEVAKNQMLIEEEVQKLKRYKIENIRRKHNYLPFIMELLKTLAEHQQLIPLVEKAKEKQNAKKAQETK
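Material: human UCH37 enzyme supplied as purified proteasome complex. Measure: % inhibition of Ub-AMC cleavage fluorescence. Medium: pH 7.4 Tris-HCl (50 mM) with ovalbumin, ATP-MgCl2, DTT. Times: 30 min preincubation with enzyme, 25 min cleavage at room temperature. Detection: AMC fluorescence intensity at 355/460 nm.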
PfG6PD inh – PfG6PD enzyme inhibitors, primary screen, biochemical, fluorescence intensity, uHTS. glucose-6-phosphate dehydrogenase-6-phosphogluconolactonase (Plasmodium falciparum 3D7). PfGluPho enzyme, NADPH resazurin-diaphorase fluorescence. inhibition, % at 20 µM. 0.78% of 350,000 active. AID 504690, 2011;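 active = inhibition reaching at least a set limit at 20 µM in the primary screen, cut at about 59% in these data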;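 also: 0% = DMSO wells with substrate and 100% = DMSO wells lacking glucose-6-phosphate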
Cardio protect – cardioprotection against H2O2-induced cell death, primary screen, uHTS, H9c2 cells, ATPLite luminescence. 0.63% of 360,000 active. AID 588492, 2011. H9c2 cardiomyocytes, H2O2 injury protection, 2 h. protection from H2O2 cell death, % at 20 µM;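 active = compounds giving at least 50% protection of heart cells from peroxide-induced death in the single-dose screen, raw or plate-pattern-corrected value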;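 also: 0% = DMSO wells with peroxide and 100% = DMSO wells without peroxide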
Beta2AR agonist – beta2AR agonists driving receptor internalization, primary screen, cell-based, FAP fluorogen, flow cytometry. Beta-2 adrenergic receptor (Homo sapiens), P07550. Am2.2-beta2AR cells. response, % (concentration not given with the values). 0.43% of 340,000 active. AID 504454, 2011;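 active = response above a set limit, near 3 SD of response in nonfluorescent compounds, cut at about 42% in these data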
Target sequence (P07550 whole entry, looked up): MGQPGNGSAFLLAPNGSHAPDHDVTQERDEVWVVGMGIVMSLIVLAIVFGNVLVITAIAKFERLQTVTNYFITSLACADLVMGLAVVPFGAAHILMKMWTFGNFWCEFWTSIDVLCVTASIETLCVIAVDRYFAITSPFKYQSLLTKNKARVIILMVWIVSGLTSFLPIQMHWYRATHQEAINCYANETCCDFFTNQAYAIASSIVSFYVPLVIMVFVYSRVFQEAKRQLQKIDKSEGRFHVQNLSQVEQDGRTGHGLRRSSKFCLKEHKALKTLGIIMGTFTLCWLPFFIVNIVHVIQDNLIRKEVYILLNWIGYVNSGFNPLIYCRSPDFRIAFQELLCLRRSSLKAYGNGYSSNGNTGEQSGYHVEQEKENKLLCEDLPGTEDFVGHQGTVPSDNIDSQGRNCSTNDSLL
HKDC1 inh – HKDC1 hexokinase inhibitors, primary screen, biochemical, fluorescence, uHTS; recombinant HKDC1, G6PDH/diaphorase resazurin coupled fluorescence; 0.16% of 340,000 active; inhibition, % at 20 µM; Q2TB90; AID 493160, 2011;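 active = inhibition above about 35% when tested at 20 µM, limit read from the data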;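 also: plate controls were DMSO wells with enzyme for no effect and DMSO wells lacking enzyme for full effect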
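Test system: recombinant HKDC1 (HK5) hexokinase enzyme, produced in-house / Doses: 20 µM test compound, 1% DMSO / Timing: 90 min, room temperature / Detection: G6PDH/diaphorase-coupled fluorescence, 1 mM NADP, 100 µM resazurin, 525/613 nm / Control set: DMSO wells with and without enzyme mix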
aDG glyco act – activators of alpha-DG glycosylation, primary screen, uHTS, Pro5-aDG cells, AlphaScreen; alpha-DG glycosylation AlphaScreen (IIH6); 0% Pro5, 100% B10-LARGE cell signal; activation, % at 10 µM; 0.22% of 360,000 active; AID 624168, 2012;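 active = activation of at least 8% versus controls, or a plate z-score of at least 8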;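 also: Pro5 are CHO cells carrying HIG-tagged alpha-DG that lacks glycosylation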
PfG6PD confirm – PfG6PD inhibitors, hit retest, confirmation, biochemical, fluorescence intensity, single concentration; recombinant PfGluPho, NADPH-diaphorase-resazurin fluorescence; shares compounds with PfG6PD inh; 34% of 2,400 active; inhibition, % at 20 µM; AID 504753, 2011;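 active = inhibition of at least 50% at 20 µM in any single replicate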;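 also: 0% = DMSO with substrate and 100% = DMSO lacking glucose-6-phosphate substrate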
Diaph ctr 10uM – diaphorase inhibitors and chemical oxidizers, confirmation, counter-screen for P. falciparum G6PD inhibitor project, biochemical, fluorescence intensity, 10 µM NADPH. shares compounds with PfG6PD inh. diaphorase-coupled resazurin reduction, NADPH 10 uM. inhibition, % at 20 µM. 39% of 820 active. AID 504862, 2011;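 active = average inhibition reaching 50% or more with the compound at 20 µM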;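 also: resorufin red fluorescence formed as diaphorase reduces resazurin using NADPH; 0% = DMSO with enzyme and 100% = DMSO without enzyme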
Diaphorase 30uM – diaphorase inhibitors and chemical oxidizers, confirmation, counter-screen for P. falciparum G6PD inhibitor project, biochemical, fluorescence intensity, 30 µM NADPH | shares compounds with PfG6PD inh | Diaphorase/resazurin coupled assay, resorufin fluorescence | inhibition, % at 20 µM | 29% of 820 active;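 active = inhibition averaging 50% or more, tested at 20 µM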;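 also: 0% = DMSO with enzyme and 100% = DMSO wells lacking diaphorase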
* = called active by the depositor; x = not tested or not shown.

SMILES	UCH37 DUB inh	PfG6PD inh	Cardio protect	Beta2AR agonist	HKDC1 inh	aDG glyco act	PfG6PD confirm	others
COc1cccc(C=NN2CCN(C3c4ccccc4-c4ccccc43)CC2)c1O	5.5	x	x	x	x	x	x
O=[N+]([O-])c1ccc(Nc2ccccc2)c2nonc12	x	-12.7	-16.6	0.7	8.3	0.3	x
O=C(c1ccco1)N1CCN(C(=O)c2cc(-c3ccccc3)nc3ccccc23)CC1	3.6	-8.4	-1.9	-7.5	0.5	1.8	x
Cc1nn(-c2ccc(F)cc2)c(Cl)c1C=NNC(=O)c1cccc(S(=O)(=O)N2CCCC2)c1	5.1	x	x	x	x	x	x
COc1ccccc1C(=O)NCC(=O)NN=Cc1ccc([N+](=O)[O-])cc1	1.8	x	x	x	x	x	x
Cc1cc([N+](=O)[O-])nn1CCCC(=O)Nc1sc2c(c1C(N)=O)CCCC2	4.3	67.0*	16.3	-28.4	-13.6	0.0	31.7
Cc1ccc(C(=O)NN=CC2=Cc3ccccc3OC2C)cc1 (stereo not drawn)	-12.1	x	x	x	x	x	x
CC(C)(C)c1n[nH]c(=S)n(N=Cc2cccs2)c1=O	4.0	x	x	x	x	x	x
CCOC(=O)c1nc(NCc2ccccc2)sc1C	-0.3	68.2*	-1.5	8.0	-8.0	0.1	26.4
CCCNC(=O)Cn1sc2nc(C)cc(C)c2c1=O	4.1	81.3*	-32.1	0.3	-1.7	0.2	68.3*	Diaph ctr 10uM=-32.3;Diaphorase 30uM=-23.1
N#CCC(=O)N/N=C/c1ccc(Sc2nc3ccccc3s2)o1	x	67.6*	0.8	5.1	2.0	-0.1	21.4
O=C(NN=Cc1ccc([N+](=O)[O-])cc1)c1cc(C2CC2)[nH]n1	7.4	x	x	x	x	x	x
COc1ccccc1C(=O)NN=C(C)CC(=O)Nc1ccc(Nc2ccccc2)cc1	4.1	x	x	x	x	x	x
CN1CCN(C=Nc2c(C#N)cnn2-c2ccccc2)CC1	3.6	x	x	x	x	x	x
COc1ccc(NC(C)C(=O)NN=Cc2cc(Br)ccc2OC)cc1 (stereo not drawn)	1.0	x	x	x	x	x	x
Cc1ccc(C(=O)Nc2nnc(NC(=S)Nc3ccccc3)s2)cc1	0.8	-1.8	-12.0	10.9	-8.1	0.4	x
CN1CC2=Cc3ccccc3OC23Oc2ccccc2C=C3C1	-13.9	119.8*	-6.5	-15.1	9.8	0.3	89.6*	Diaph ctr 10uM=86.1*;Diaphorase 30uM=75.3*
CSc1cccc(CN2CCC(Oc3ccc(C(=O)N4CCCCC4)cc3)CC2)c1	0.9	0.9	-2.4	-4.1	-0.1	0.9	x
O=C(NN=Cc1ccccn1)c1cccc(NC(=O)c2ccccc2Cl)c1	2.1	x	x	x	x	x	x
COc1ccccc1NS(=O)(=O)c1cc(NC(=O)c2ccc(Cl)nc2)ccc1N1CCCC1	5.0	71.9*	-3.7	9.0	-3.7	0.4	49.6*	Diaph ctr 10uM=-3.1;Diaphorase 30uM=-1.0
Cn1cccc1C=NN1CCN(Cc2ccccc2Cl)CC1	5.2	x	x	x	x	x	x
S=C(c1ccc(-c2ccccc2Cl)o1)N1CCOCC1	6.1	61.6*	-13.7	-4.2	-7.3	-0.2	41.7
C=C(C)C1CC=C(C)C(=NNC(=O)CNc2ccc(OCC)cc2)C1 (stereo not drawn)	1.6	x	x	x	x	x	x
Cc1ccc2nc(-c3ccccc3)cn2c1	-7.7	79.0*	-32.4	-3.5	2.4	0.1	39.6
Cn1c2ccccc2c(=O)c2cc(C#CC3(O)CCCCC3)ccc21	-17.5	62.0*	-28.6	7.8	1.9	0.6	34.6
SMILES	UCH37 DUB inh	PfG6PD inh	Cardio protect	Beta2AR agonist	HKDC1 inh	aDG glyco act	PfG6PD confirm	others
Cc1cc(Cl)ccc1N=c1ssnc1Cl	-0.3	78.9*	-31.8	-1.4	-36.7	-0.4	28.7
Nc1c(C(=O)Nc2ccc(Cl)c(C(=O)O)c2)sc2nc3c(cc12)CCCC3	-33.6	59.2*	-8.9	1.8	5.9	-0.1	10.3
COc1cc(C=NNC(=O)c2[nH]nc3c2CCc2ccccc2-3)ccc1O	-1.7	x	x	x	x	x	x
CNC(=S)N/N=C/c1c(C(=O)OC)cnn1-c1ccc(F)cc1F	x	67.8*	5.9	13.5	-3.5	-0.2	23.1
O=C(COC(=O)c1cnccn1)c1ccc([N+](=O)[O-])cc1	2.8	78.8*	0.4	0.3	-4.2	0.1	67.5*	Diaph ctr 10uM=7.2;Diaphorase 30uM=-17.4
O=[N+]([O-])c1cccc(C=NNc2nc(C(Cl)(Cl)Cl)nc3ccccc23)c1	5.0	x	x	x	x	x	x
O=C(O)COc1ccc(C=NNc2nc(Nc3ccccc3)nc(N3CCCCC3)n2)cc1	3.8	x	x	x	x	x	x
COc1ccc(C=NNC(=O)c2ccc3c(c2)NC(=O)C(C)(C)O3)cc1OC	-151.2	x	x	x	x	x	x
COc1cccc(C(=O)Nc2ccc(NC(=O)c3ccco3)c(Cl)c2)c1	-26.1	69.7*	30.4	-10.1	-5.1	0.8	12.7
COc1cc(/C=C/c2nc(N)nc(-c3ccccc3O)n2)cc(OC)c1OC	1.9	-10.0	46.8	16.6	-5.3	3.8	x
CCOC(=O)c1cnc(-c2ccccc2)[nH]c1=O	2.0	34.7	3.1	10.4	-3.4	0.0	x
O=C(Cc1c(F)cccc1Cl)NN=Cc1cccnc1	4.2	x	x	x	x	x	x
CC1(OC(=O)CCc2ccccc2)C(=O)C=C2C=C(c3ccc(C#N)cc3)N(C3CCCC3)C=C2C1=O (stereo not drawn)	x	60.8*	0.4	4.0	19.2	0.4	19.4
CCCCOC(=O)C1=C(C)Nc2ncnn2C1c1ccc(OCC)c(OC)c1 (stereo not drawn)	x	61.6*	0.6	-7.7	-5.2	0.1	28.8
Cc1cc(Cl)ccc1N=C1N=C(N)c2ccccc21	6.1	7.6	-3.2	-5.2	0.3	0.1	x
COc1ccc(NCC(=O)NN=Cc2c(C)nn(Cc3ccccc3)c2Cl)cc1	2.8	x	x	x	x	x	x
Cc1cccc(C(=O)Nc2sc3c(c2C(=O)O)CCCC3)c1	0.6	80.0*	-6.3	3.4	6.2	0.4	53.4*	Diaph ctr 10uM=46.9;Diaphorase 30uM=29.0
CC(=NNC(=O)CN(c1ccc(Oc2ccccc2)cc1)S(C)(=O)=O)C(C)(C)C	1.5	x	x	x	x	x	x
N#CC1=C2SCN(c3ccccc3)CN2C(=O)CC1c1c(Cl)cccc1Cl (stereo not drawn)	3.4	85.5*	10.6	7.4	7.4	0.0	30.4

Source: PubChem BioAssay
